Active and inactive are the calls of the source. The rule behind the calls is not given here.

Sequence of Transcriptional coactivator YAP1 (Homo sapiens) (P46937 whole entry): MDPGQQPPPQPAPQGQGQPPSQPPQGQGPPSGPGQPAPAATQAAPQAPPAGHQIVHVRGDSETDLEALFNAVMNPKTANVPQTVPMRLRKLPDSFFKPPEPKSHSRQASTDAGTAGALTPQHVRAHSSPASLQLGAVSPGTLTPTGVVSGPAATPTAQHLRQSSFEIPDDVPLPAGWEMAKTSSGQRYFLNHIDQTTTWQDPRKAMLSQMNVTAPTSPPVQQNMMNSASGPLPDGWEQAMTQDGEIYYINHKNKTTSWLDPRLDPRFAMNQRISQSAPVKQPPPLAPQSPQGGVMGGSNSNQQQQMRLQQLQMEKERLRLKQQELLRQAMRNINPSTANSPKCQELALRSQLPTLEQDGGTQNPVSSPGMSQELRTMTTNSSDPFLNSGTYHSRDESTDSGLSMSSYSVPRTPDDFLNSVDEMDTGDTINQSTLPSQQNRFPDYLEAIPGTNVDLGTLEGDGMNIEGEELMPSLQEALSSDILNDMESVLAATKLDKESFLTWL

For the first assay, the target named is Transcriptional coactivator YAP1 (Homo sapiens) (UniProt P46937). Briefly: Induction of YAP nuclear translocation in human A549 cells at 10 uM incubated for 8 hrs by immunofluorescence based confocal microscopy. Type of assay: cell-based. The method in brief:
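A549-CTGF reporter cells were treated for 8 h at 10 µM, with 0.1% DMSO as vehicle control. Cells were then fixed, permeabilized and probed with anti-YAP antibody. DAPI stained the nuclei, and YAP localization was imaged by immunofluorescence.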
In the case of `CN1C(=O)c2sccc2N(C)c2nc(Nc3ccc(S(N)(=O)=O)cc3)ncc21`, the result was Active.

The test system of a further assay is A549. Briefly: Inhibition of hippo signalling protein in human A549 cells assessed as increase in CTGF mRNA expression level at 10 uM incubated for 24 hrs by qRT-PCR analysis. It counts as cell-based. A digest of the protocol: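 A549-CTGF cells were exposed to compound or 0.1% DMSO for 24 h before total RNA extraction. Endogenous CTGF mRNA was quantified by real-time PCR. Data were mean ± SEM (n=4) and compared by Student's t-test.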
(In qPCR the cycle at which signal appears reflects the starting amount.)
For the compound `CN1C(=O)c2sccc2N(C)c2nc(Nc3ccc(S(N)(=O)=O)cc3)ncc21`, the inhibition entry is “Active”.

A further assay relates to A549. Briefly: Inhibition of hippo signalling protein in human A549 cells cotransfected with CTGF promoter-driven firefly luciferase and CMV promoter-driven renilla luciferase gene assessed as increase in CTGF expression at 10 uM incubated for 24 hrs by dual-luciferase gene assay relative to control.
For the compound `C[C@@H](c1ccccc1)n1nnc2cnc3ccc(-c4ccc(Cl)nc4)cc3c21`, the fold change (FC) worked out at 1.24.

`Fc1ccc(Cn2nnc3cnc4ccc(-c5cnc6[nH]ccc6c5)cc4c32)cc1`: the fold change (FC) worked out at 3.87.

For the compound `C[C@@H](c1ccccc1)n1nnc2cnc3ccc(-c4cnc(N)nc4)cc3c21`, the fold change (FC) is 3.49.

For `C[C@@H](c1ccc(F)cc1)n1nnc2cnc3ccc(-c4cnc5[nH]ccc5c4)cc3c21`, the fold change (FC) is 6.51.

In the case of `Fc1ccc(-n2nnc3cnc4ccc(-c5cnc6[nH]ccc6c5)cc4c32)cc1`, the fold change (FC) stood at 3.44.

On to `COc1ccc(-c2ccc3ncc4nnn([C@@H](C)c5ccccc5)c4c3c2)cn1`, for which the fold change (FC) is 0.996.

On to `CC(C)n1nnc2cnc3ccc(-c4cnc5[nH]ccc5c4)cc3c21`, for which the fold change (FC) is 3.38.

Regarding `C[C@@H](c1ccccc1)n1nnc2cnc3ccc(-c4c[nH]c5ncccc45)cc3c21`, the fold change (FC) was determined as 1.11.

In the case of `CN1C(=O)c2sccc2N(C)c2nc(Nc3ccc(S(N)(=O)=O)cc3)ncc21`, the fold change (FC) stood at 4.92.

As to `COc1cccc([C@@H](C)n2nnc3cnc4ccc(-c5cnc6[nH]ccc6c5)cc4c32)c1`, the fold change (FC) came to 2.22.

Take `C[C@@H](c1ccccc1)n1nnc2cnc3ccc(-c4ccc5[nH]ccc5c4)cc3c21`: the fold change (FC) is 4.6.

Turning to `CC[C@@H](c1ccccc1)n1nnc2cnc3ccc(-c4cnc5[nH]ccc5c4)cc3c21`, the fold change (FC) stood at 8.06.

With `C[C@H](c1ccccc1)n1nnc2cnc3ccc(-c4cnc5[nH]ccc5c4)cc3c21`, the fold change (FC) was determined as 8.1.

In the case of `C[C@@H](c1ccccc1)n1nnc2cnc3ccc(-c4ccnc5[nH]ccc45)cc3c21`, the fold change (FC) was determined as 0.549.

`C[C@@H](c1ccccc1)n1nnc2cnc3ccc(-c4ccc(C#N)nc4)cc3c21`: the fold change (FC) came to 1.94.

Take `C[C@@H](c1ccccc1)n1nnc2cnc3ccc(-c4ccc(N)cc4)cc3c21`: the fold change (FC) worked out at 2.24.

For the compound `C[C@@H](c1cccc(F)c1)n1nnc2cnc3ccc(-c4cnc5[nH]ccc5c4)cc3c21`, the fold change (FC) stood at 4.91.

Turning to `C[C@@H](c1ccccc1)n1nnc2cnc3ccc(-c4ccccc4)cc3c21`, the fold change (FC) came out at 1.43.

Take `C[C@H](c1cccc(F)c1)n1nnc2cnc3ccc(-c4cnc5[nH]ccc5c4)cc3c21`: the fold change (FC) is 2.1.

With `C[C@H](c1ccc(F)cc1)n1nnc2cnc3ccc(-c4cnc5[nH]ccc5c4)cc3c21`, the fold change (FC) is 4.92.

Regarding `C[C@@H](c1ccccc1)n1nnc2cnc3ccc(-c4ccc(N)nc4)cc3c21`, the fold change (FC) was 9.09.

For `COc1cccc([C@H](C)n2nnc3cnc4ccc(-c5cnc6[nH]ccc6c5)cc4c32)c1`, the fold change (FC) was 3.13.

With `C[C@@H](c1ccccc1)n1nnc2cnc3ccc(-c4ccc(N)c(Cl)c4)cc3c21`, the fold change (FC) turned out to be 1.73.

Take `CC[C@H](c1ccccc1)n1nnc2cnc3ccc(-c4cnc5[nH]ccc5c4)cc3c21`: the fold change (FC) came to 3.72.

For `Cn1nnc2cnc3ccc(-c4cnc5[nH]ccc5c4)cc3c21`, the fold change (FC) is 0.55.

For the compound `C[C@@H](c1ccccc1)n1nnc2cnc3ccc(-c4ccnc(N)c4)cc3c21`, the fold change (FC) was 2.01.

For `C[C@@H](c1ccccc1)n1nnc2cnc3ccc(-c4ccc(N(C)C)nc4)cc3c21`, the fold change (FC) was 1.19.

As to `C[C@@H](c1ccccc1)n1nnc2cnc3ccc(-c4ccc(N5CCOCC5)nc4)cc3c21`, the fold change (FC) came out at 1.06.

Another assay has as its system A549. Briefly: Inhibition of hippo signalling protein in human A549 cells cotransfected with CTGF promoter-driven firefly luciferase and CMV promoter-driven renilla luciferase gene incubated for 24 hrs by dual-luciferase gene assay. Type of assay: cell-based. The method in brief: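 Dual-luciferase reporter read-out in A549-CTGF cells after 24 h culture with compound. Firefly luciferase is expressed relative to DMSO-treated cells, set as 1. Screening used 10 µM. Values are mean ± SEM of three independent experiments.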
`CN1C(=O)c2sccc2N(C)c2nc(Nc3ccc(S(N)(=O)=O)cc3)ncc21`: the inhibition result was “Dose-dependent effect”.

Values taken from ChEMBL document CHEMBL4334471, “Discovery of 1,8-disubstituted-[1,2,3]triazolo[4,5-c]quinoline derivatives as a new class of Hippo signaling pathway inhibitors” (Bioorg Med Chem Lett, 2019).
